High-throughput results (PubChem BioAssay)
TAAR1 antag = human TAAR1 antagonism; inhibition, % at 3 µM; Q96RJ0; hit rate 1.5% among 360,000; AID 624466; CHO RD-HGA16 TAAR1, Fluo-8 calcium fluorescence, antagonist;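 active = inhibition above a per-plate cutoff, the mean inhibition of test compounds on that plate plus 3 SD, cut at about 49% in these data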;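 note: 0% = DMSO plus EC80 beta-PEA response and 100% = DMSO alone without agonist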
Target sequence (Q96RJ0 whole entry, looked up): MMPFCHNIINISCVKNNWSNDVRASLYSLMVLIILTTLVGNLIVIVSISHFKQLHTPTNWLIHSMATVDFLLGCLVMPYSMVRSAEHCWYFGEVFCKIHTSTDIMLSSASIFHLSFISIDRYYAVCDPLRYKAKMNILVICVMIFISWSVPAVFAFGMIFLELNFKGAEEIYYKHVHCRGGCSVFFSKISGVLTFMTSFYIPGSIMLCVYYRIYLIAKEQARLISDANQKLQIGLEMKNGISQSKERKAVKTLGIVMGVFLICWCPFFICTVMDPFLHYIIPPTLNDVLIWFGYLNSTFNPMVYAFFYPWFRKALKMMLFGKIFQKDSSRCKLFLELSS
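Test system: CHO RD-HGA16 cells bearing hTAAR1 | Reagent: β-PEA, EC80 | Compound dosing: 3 µM, single point | Schedule: Dye loading 75 min at 37 °C, then 30 min room temperature | Signal: Calcium fluorescence with Fluo-8 | Evaluation: Percent inhibition of PEA-evoked calcium signal, max/basal emission ratio | Control set: DMSO-only wells and EC80 β-PEA-stimulated wells | Repeats: Singlicate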
TAAR1 ag = agonists of human TAAR1. CHO RD-HGA16 TAAR1, Fluo-8 calcium fluorescence; vehicle wells 0%, saturating PEA agonist 100%. activation, % at 3 µM. hit rate 0.99% among 360,000;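 active = activation above the mean activation of all test compounds in the run plus 3 SD, cut at about 38% in these data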
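System: CHO-derived RD-HGA16 cells with stable Gα16 and human TAAR1 / Times: 17-24 h plating, Fluo-8 75 min 37 °C, 30 min RT / Technique: calcium-sensitive Fluo-8 signal, excitation 470-495, emission 515-575 nm / Measure: % activation relative to PEA EC100 response / Benchmarks: DMSO and PEA EC100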
CHO parental Ca = counter-screen for OX1R antagonists: effect in parental CHO cells; parental CHO-K1, ATP-induced calcium, Fluo-8 fluorescence; inhibition, % at 5.6 µM; hit rate 0.63% among 330,000;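 active = inhibition above that plate's mean sample inhibition plus 3 SD, cut at about 26% in these data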;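 note: 0% = ATP-challenged DMSO wells and 100% = DMSO wells without ATP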
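Assay system: untransfected parental CHO cell line. Also added: ATP agonist challenge. Dosing: one dose, 5.6 µM nominal. Measured by: Fluo-8 fluorescence. Read-out: % inhibition. Benchmarks: ATP wells versus no-ATP DMSO wells. Repeats: no replicates.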
OX1R antag-1 = OX1R (human) antagonism; O43613; OX1R-expressing cells, FRET antagonist read-out; inhibition, % at 6.6 µM; hit rate 1.8% among 330,000; AID 485270; in the data active = inhibition mostly above about 38%, no sharp cut-off; inactive = mostly below about 40%;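 note: 0% = agonist challenge alone and 100% = reference antagonist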
OX1R antag-2 = human HCRTR1 antagonism. O43613. CHO/OX1R cells, Fluo-8 calcium fluorescence, orexin A. inhibition, % at 5 µM. hit rate 0.43% among 330,000. AID 434989;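 active = inhibition above its plate's threshold, mean inhibition of all tested compounds on the plate plus 3 SD, cut at about 37% in these data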;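 note: 0% = orexin A challenge wells and 100% = SB-334867-A antagonist wells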
GPR7 antag = human neuropeptides B/W receptor 1 antagonism; AID 1861; P48145; hit rate 1.1% among 290,000; GPR7-expressing cells, fluorescence antagonist assay; inhibition, % at 4.4 µM; in the data active = inhibition above about 16%, passing the limit was not always enough;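 note: cells stimulated with the agonist NPW; 0% = agonist with vehicle and 100% = vehicle without agonist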
Target sequence (P48145 whole entry, looked up): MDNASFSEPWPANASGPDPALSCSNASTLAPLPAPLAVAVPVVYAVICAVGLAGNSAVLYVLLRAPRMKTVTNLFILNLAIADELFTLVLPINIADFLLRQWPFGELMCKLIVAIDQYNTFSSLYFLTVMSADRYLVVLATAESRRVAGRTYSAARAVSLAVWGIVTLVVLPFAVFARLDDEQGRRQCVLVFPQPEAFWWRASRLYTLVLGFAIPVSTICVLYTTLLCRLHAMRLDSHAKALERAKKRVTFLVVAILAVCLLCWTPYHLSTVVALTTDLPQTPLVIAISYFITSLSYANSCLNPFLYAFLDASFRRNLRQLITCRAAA
* hit, by the source's call. A selection: hits, their analogues and other compounds. The true share with any hit is near 4.6%.

What do the screens show for `NS(=O)(=O)c1ccc(NC(=S)Nc2ccc(S(=O)(=O)N3CCCC3)cc2)cc1`?
TAAR1 antag: 21; TAAR1 ag: 3; CHO parental Ca: 2; OX1R antag-1: 11; OX1R antag-2: -7; GPR7 antag: -4

How did CCCN(C(=O)COC(=O)CCOc1ccc(C)cc1)c1c(N)n(Cc2ccccc2)c(=O)[nH]c1=O do in these assays?
TAAR1 antag: -12; TAAR1 ag: 0; CHO parental Ca: -1; OX1R antag-1: 9; OX1R antag-2: -6

How did OC(CNCCC1C=Nc2ccccc21)Cn1c2ccc(Cl)cc2c2cc(Cl)ccc21 (stereo unspecified) do in these assays?
TAAR1 antag: 42; TAAR1 ag: 40*; CHO parental Ca: 56*; OX1R antag-1: 3; OX1R antag-2: 39; GPR7 antag: 6

Results for CCOc1ccc(NC(=O)Cn2ncc3ccccc32)cc1 ?
TAAR1 antag: 4; TAAR1 ag: -2; GPR7 antag: -2

What do the screens show for `CCOc1cccc(/C=C/c2ccc3cccc(O)c3n2)c1OC`?
TAAR1 antag: 37; TAAR1 ag: 2; CHO parental Ca: 48*; OX1R antag-1: 9; OX1R antag-2: 28; GPR7 antag: 8

How did CCC(C)Sc1ccc(-c2nc3cnccn3c2NC2CCCCC2)cc1 (stereo unspecified) do in these assays?
TAAR1 antag: 20; TAAR1 ag: 8; CHO parental Ca: -30; OX1R antag-1: 47; OX1R antag-2: -36

How did O=C(COC(=O)c1ccc([N+](=O)[O-])o1)Nc1ccc(Br)cc1F do in these assays?
TAAR1 antag: 16; TAAR1 ag: -3; CHO parental Ca: 0; OX1R antag-1: 28*; OX1R antag-2: -7

Results for COC(=O)c1ccc(NS(=O)(=O)c2ccc(SC)cc2)cc1 ?
TAAR1 antag: -1; TAAR1 ag: 28; CHO parental Ca: 1; OX1R antag-1: 12; OX1R antag-2: -3; GPR7 antag: -1

What do the screens show for `Cc1noc(C)c1S(=O)(=O)N(C)C[C@@H]1OCc2cnnn2CCCC(=O)N([C@@H](C)CO)C[C@@H]1C`?
TAAR1 antag: 2; TAAR1 ag: 7

How did CC(C)N1C(=O)S/C(=C/c2ccc(Sc3nc4ccccc4[nH]3)o2)C1=O do in these assays?
TAAR1 antag: 32; TAAR1 ag: 13; CHO parental Ca: 71*; OX1R antag-1: 54; OX1R antag-2: 56*; GPR7 antag: -11

How did CSc1nc(C)cc(OCCNS(=O)(=O)c2ccc(C)cc2)n1 do in these assays?
TAAR1 antag: 3; TAAR1 ag: 8; CHO parental Ca: -20; OX1R antag-1: 39*; OX1R antag-2: 13; GPR7 antag: 5

How did C[C@@H]1CN([C@@H](C)CO)C(=O)CCCn2nncc2CO[C@H]1CN(C)C(=O)c1ccc2ccn(C)c2c1 do in these assays?
TAAR1 antag: -16; TAAR1 ag: 2

Results for COc1ccc(-c2cc(-c3nc4ccccn4c3NCc3ccccc3)ccc2OC)cc1 ?
TAAR1 antag: 88*; TAAR1 ag: 20; CHO parental Ca: 100*; OX1R antag-1: 89*; OX1R antag-2: 96*

What do the screens show for `Cc1cc(C)c(C)c(S(=O)(=O)N2CCC(C(=O)NCCCN3CCOCC3)CC2)c1C`?
TAAR1 antag: 2; TAAR1 ag: 8; CHO parental Ca: -11; OX1R antag-1: -4; OX1R antag-2: -28

Results for Cc1ccc2[nH]c3c(N4CCN(Cc5ccccc5)CC4)ncnc3c2c1 ?
TAAR1 antag: 30; TAAR1 ag: 28; CHO parental Ca: 28; OX1R antag-1: 80*; OX1R antag-2: 14; GPR7 antag: -14

How did CC(OC(=O)Cc1ccc(Cl)cc1)C(=O)NC1CCCCC1C (stereo unspecified) do in these assays?
TAAR1 antag: -33; TAAR1 ag: 0

What do the screens show for `COC(=O)[C@]12C[C@H](CC(=O)NCc3cccc(C(F)(F)F)c3)C(=O)N(Cc3ccc4c(c3)OCO4)C1=C[C@H](C(C)(C)C)O[C@@H]2C`?
TAAR1 antag: -11; TAAR1 ag: 0

How did CCOC(=O)c1c(NC(=O)COC(=O)c2nc(Cl)ccc2Cl)sc(C(=O)N(C)C)c1C do in these assays?
TAAR1 antag: 51*; TAAR1 ag: 12; CHO parental Ca: -20; OX1R antag-1: 10; OX1R antag-2: -20

Results for Cc1sc2ncnc(N/N=C/c3cccc(O)c3)c2c1C ?
TAAR1 antag: -3; TAAR1 ag: 9; CHO parental Ca: -8; OX1R antag-1: 9; OX1R antag-2: -8; GPR7 antag: -9

How did CN1C(=O)c2ccc(C(=O)Nc3ccccc3O)cc2C1=O do in these assays?
TAAR1 antag: 12; TAAR1 ag: 1; CHO parental Ca: -1; OX1R antag-1: 41*; OX1R antag-2: -7; GPR7 antag: -8

Results for COc1cccc2cc(C(=O)NCCN3CCOCC3)c(=O)oc12 ?
TAAR1 antag: -13; TAAR1 ag: 4; CHO parental Ca: -13; OX1R antag-1: 39*; OX1R antag-2: -5; GPR7 antag: -7

How did Cc1ccc(NC(=O)Nc2cccc([N+](=O)[O-])c2)cc1F do in these assays?
TAAR1 antag: 20; TAAR1 ag: 7; CHO parental Ca: 8; OX1R antag-1: 36; OX1R antag-2: 15; GPR7 antag: 30*

What do the screens show for `CC(C)n1c(=NC(=O)c2ccco2)c(C#N)cc2c(=O)n3ccccc3cc21`?
TAAR1 antag: -9; TAAR1 ag: 5; CHO parental Ca: -10; OX1R antag-1: 54*; OX1R antag-2: -24; GPR7 antag: -4

Results for CCOC(=O)c1oc2ccccc2c1NC(=O)c1cccc(OC)c1OC ?
TAAR1 antag: 49*; TAAR1 ag: 4; CHO parental Ca: 3; OX1R antag-1: 25; OX1R antag-2: -32; GPR7 antag: -16

What do the screens show for `CCOc1ccc2[nH]c3c(N4CCN(c5ccccn5)CC4)ncnc3c2c1`?
TAAR1 antag: 24; TAAR1 ag: 10; CHO parental Ca: -9; OX1R antag-1: 61*; OX1R antag-2: -8; GPR7 antag: 0

How did COc1ccc(N(C)S(=O)(=O)c2cccc(C(=O)NC3CCCCCC3)c2)cc1 do in these assays?
TAAR1 antag: -16; TAAR1 ag: -2; CHO parental Ca: -19; OX1R antag-1: 19; OX1R antag-2: -29; GPR7 antag: 43*

Results for CN(CC(=O)Nc1ccccc1Br)C(=O)c1cc(Cl)nc2ccccc12 ?
TAAR1 antag: 15; TAAR1 ag: 7; CHO parental Ca: -14; OX1R antag-1: 4; OX1R antag-2: -24

How did CC(C)C[C@H]1COc2cc(N3CCOCC3)ccc2S(=O)(=O)N1 do in these assays?
TAAR1 antag: -5; TAAR1 ag: 2
